AHR activator: AHR activators, primary screen, cell-based, luminescence, luciferase reporter, human; 2.5% of 320,000 active; Aryl hydrocarbon receptor (Homo sapiens), P35869; AHR-responsive luciferase reporter cells; activation, % at 5 µM; in the data active = activation above about 47%
GAA850 FXN act: FXN promoter activators, primary screen, cell-based, luciferase luminescence, HEK293 lucGAA850; HEK293 lucGAA850 FXN promoter luciferase reporter, 24 h; percent of 10 µM SAHA response; activation, % at 6 µM; 0.56% of 360,000 active;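 active = activation above the average of all compounds screened plus 3 SD, cutoff fixed separately per campaign, cut at about 7.5% in these data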
MC4R antag cAMP: MC4R antagonists of cAMP signaling, primary screen, cell-based, TR-FRET, antagonist arm of biased-ligand search. Melanocortin receptor 4 (Homo sapiens), P32245. 0.48% of 360,000 active. inhibition, % at 6.5 µM. MC4R-expressing cells, MTII-stimulated cAMP, LANCE TR-FRET;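 active = inhibition above its plate's cutoff, the mean of tested wells on that plate plus 3 SD, cut at about 29% in these data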
Target sequence (P32245 whole entry, looked up): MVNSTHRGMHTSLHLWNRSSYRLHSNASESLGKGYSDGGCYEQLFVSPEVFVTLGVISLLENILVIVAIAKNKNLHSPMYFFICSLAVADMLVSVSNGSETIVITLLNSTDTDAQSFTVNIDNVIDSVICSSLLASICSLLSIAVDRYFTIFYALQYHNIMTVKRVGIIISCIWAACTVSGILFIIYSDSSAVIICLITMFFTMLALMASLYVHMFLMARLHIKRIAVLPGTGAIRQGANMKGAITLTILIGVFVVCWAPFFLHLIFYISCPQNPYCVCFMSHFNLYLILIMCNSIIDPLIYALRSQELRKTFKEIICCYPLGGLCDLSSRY
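Test system: U2OS cells stably expressing human melanocortin 4 receptor (MC4R); also added: Melanotan II challenge; compound: 6.5 µM single dose; timing: 30-min compound preincubation, 1-h Melanotan II challenge, 1-h detection, room temperature; signal: Eu-cAMP/anti-cAMP TR-FRET, emission 671 nm; repeats: one well per compound, no replicates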
HTR2A ag: mouse Htr2a agonists via beta-arrestin recruitment, primary screen, cell-based, luminescence; 0.66% of 360,000 active; 5-hydroxytryptamine receptor 2A (Mus musculus), P35363; activation, % at 7.6 µM; CHO-K1 mHTR2A beta-arrestin complementation; percent of 30 µM serotonin response; AID 624169, 2012;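 active = activation above a run cutoff, the mean activation of all tested compounds plus 3 SD, cut at about 14% in these data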
MC4R barr agon: MC4R agonists recruiting beta-arrestin, primary screen, cell-based, luminescence, agonist arm of biased-ligand search. AID 540308, 2011. U2OS MC4R beta-arrestin complementation; percent of melanotan II response, DMSO zero. 0.98% of 360,000 active. activation, % at 8.9 µM;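 active = activation above a per-plate cutoff, the mean activation of sample wells on that plate plus 3 SD, cut at about 8% in these data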
OPRM1 ag: OPRM1 agonists via beta-arrestin recruitment, confirmation, counter-screen for mouse HTR2A agonist project, cell-based, luminescence, single concentration. shares compounds with HTR2A ag. U2OS OPRM1 beta-arrestin PathHunter; DMSO 0%, DAMGO 9.3 µM 100%. activation, % at 9.3 µM. 5.3% of 2,300 active. AID 624380, 2012;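 active = mean activation above the mean of DMSO-only wells plus 3 SD, cut at about 0.5% in these data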
HTR2A ag conf: mouse HTR2A agonists, beta-arrestin recruitment, confirmation, cell-based, luminescence, CHO-K1 PathHunter, triplicate. shares compounds with HTR2A ag. AID 624381, 2012. DMSO 0%, 30 µM serotonin 100%. activation, % at 7.6 µM. 19% of 2,300 active;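 active = mean activation across triplicates above the hit threshold derived in the original primary screen, cut at about 15% in these data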
Each line names hits and unclear results; the compound was inactive in the other large screens (follow-up assays come after a bar, where shown). Shown are actives, neighbours in structure and some others; about 4.7% of the full set was active somewhere.

Cc1ccccc1Nc1nc(-c2sc(NC(=O)c3ccco3)nc2C)cs1	HTR2A ag 19 | OPRM1 ag inactive | HTR2A ag conf inactive
C/C(=N\Nc1cc(Cl)nc(C)n1)c1ccccc1	none
Cc1ccccc1NCC(=O)N/N=C/c1c(C)c(C(=O)c2ccc(Cl)cc2)n2ccccc12	HTR2A ag 15.4 | OPRM1 ag inactive | HTR2A ag conf 24.1
CN(Cc1ccccc1)N=Nc1nc[nH]c1C(N)=O	HTR2A ag 17.2 (no result: AHR activator, GAA850 FXN act, MC4R antag cAMP, MC4R barr agon) | OPRM1 ag inactive | HTR2A ag conf inactive
CS(=O)(=O)Cc1ccc(C(=O)N(CCc2ccccc2)Cc2ccccc2)cc1	none
CCc1ccccc1NC(=O)CN1CCN(C(=O)CNC(=O)c2ccc(N3CCCC3=O)cc2)CC1	none
Cc1ccc2c(c1)[C@H]1[C@H](CO2)[C@H](c2ccccc2)[C@]2(C)C(=O)N(CC3CCCO3)CC(=O)N12 (stereo partly drawn)	HTR2A ag 17.7 | OPRM1 ag inactive | HTR2A ag conf inactive
CC(=O)Nc1cc(NC(C)=O)cc(C(=O)OCC(=O)c2ccc3c(c2)NC(=O)CO3)c1	HTR2A ag 20 | OPRM1 ag inactive | HTR2A ag conf inactive
O=C(Nc1cc(C(F)(F)F)ccc1N1CCCC1)C1CC(=O)N(Cc2ccccc2)C1 (stereo not drawn)	none (no result: AHR activator)
CC(OC(=O)[C@@H](NC(=O)OCc1ccccc1)C(C)C)C(=O)Nc1ccc(N2CCOCC2)cc1 (stereo partly drawn)	none (no result: AHR activator)
Cc1ccc(NC(=O)CN2CCOCC2)cc1	HTR2A ag 14 | OPRM1 ag inactive | HTR2A ag conf inactive
CSc1nnc(-c2cccc(NC(=S)NN)c2)o1	HTR2A ag 27.4 | OPRM1 ag inactive | HTR2A ag conf inactive
COc1ccc(NC(=S)N2CCN(Cc3ccccc3)CC2)cc1	none
C=CCN(CC=C)CCOc1cccc2ccccc12	HTR2A ag 14.4 | OPRM1 ag inactive | HTR2A ag conf 22.9
O=C(Nc1ccccc1)Nc1nnc(-c2cccs2)s1	AHR activator 115, HTR2A ag 21 | OPRM1 ag inactive | HTR2A ag conf inactive
CCOC(=O)N1CCN(C/C(C)=C/c2ccccc2)CC1	HTR2A ag 18 | OPRM1 ag inactive | HTR2A ag conf 57
COc1ccc(S(N)(=O)=O)cc1C(=O)OCC(=O)N1CC(=O)Nc2ccccc21	none (no result: AHR activator)
CC1CCCC(NC(=O)CN(C)CC(=O)Nc2cccc(F)c2)C1C (stereo not drawn)	none
O=C(CCS(=O)(=O)c1ccccc1)NC1CCCCC1	none
Cc1nc(NCCN2CCOCC2)c2oc3ccccc3c2n1	none
O=C(CCS(=O)(=O)c1ccccc1Cl)NC1CCCCCC1	HTR2A ag 20.9 | OPRM1 ag inactive | HTR2A ag conf inactive
Cc1c(C(=O)N2CCOCC2)sc2ncnc(N3CCc4ccccc4C3)c12	none
CCc1nc2c(OCc3ccccc3)cccn2c1N(C)C(=O)c1ccc2c(c1)OCO2	HTR2A ag 14 (no result: AHR activator) | OPRM1 ag inactive | HTR2A ag conf inactive
Cc1ccc(N2CCN(C(=O)C3CCCN(c4ncnc5c4nc4n5CCCCC4)C3)CC2)c(C)c1 (stereo not drawn)	HTR2A ag 15 | OPRM1 ag inactive | HTR2A ag conf inactive
CCCc1c(-c2ccc(F)cc2)ncn1CCc1ccccc1OC	HTR2A ag 17 (no result: AHR activator, GAA850 FXN act, MC4R antag cAMP, MC4R barr agon) | OPRM1 ag 0.8 | HTR2A ag conf inactive
CN(CC(=O)Nc1ccc(F)c(F)c1F)C(=O)CN1C(=O)C2CCCCC2C1=O (stereo not drawn)	HTR2A ag 15.4 | OPRM1 ag inactive | HTR2A ag conf inactive
Cc1ccc(S(=O)(=O)N2CCOCC2)cc1NC(=O)CNCc1cccnc1	HTR2A ag 28.0 | OPRM1 ag inactive | HTR2A ag conf 75.1
C[C@@H]1CN([C@@H](C)CO)C(=O)c2cc(NS(C)(=O)=O)ccc2O[C@@H]1CN(C)S(=O)(=O)c1ccccc1	none
COc1ccc(OC)c(CCNC(=O)c2ccc(NC3=NC4CS(=O)(=O)CC4S3)cc2)c1 (stereo not drawn)	HTR2A ag 17 | OPRM1 ag inactive | HTR2A ag conf inactive
C=CCNC(=S)NNC(=O)COc1ccc(Br)cc1	none
CC(=O)Nc1ccc(-n2cc(-c3ccccc3)[nH]c2=S)cc1	none
Cc1ccccc1NC(=O)Cc1nc(COC(=O)COc2cccc(C)c2C)cs1	HTR2A ag 15 | OPRM1 ag inactive | HTR2A ag conf inactive
CCCCn1c(N)c(N(CCOC)C(=O)c2cc3c(s2)CCC(C)C3)c(=O)[nH]c1=O (stereo not drawn)	HTR2A ag 14.9 | OPRM1 ag inactive | HTR2A ag conf inactive
CCN(C(=O)CSc1nnc(-c2ccccc2C)n1C)c1c(N)n(Cc2ccccc2)c(=O)[nH]c1=O	HTR2A ag 14.5 (no result: AHR activator) | OPRM1 ag inactive | HTR2A ag conf inactive
Nc1ccc2nc(-c3cccc(-c4nc5ccc(N)cc5[nH]4)c3)[nH]c2c1	none
COc1cccc(-c2cccc(-c3nc(C(=O)NCCCN4CCOCC4)cc4c3[C@H](CCO)N(S(=O)C(C)(C)C)C4)c2)c1 (stereo partly drawn)	none (no result: AHR activator, GAA850 FXN act, MC4R antag cAMP, MC4R barr agon)
COc1ccc(NC(=O)CSc2nc3ccccc3c(=O)n2CCCN2CCOCC2)c(OC)c1	HTR2A ag 39 | OPRM1 ag inactive | HTR2A ag conf inactive
COc1ccc([C@@H]2C[C@H]3[C@@H](CN2S(=O)(=O)c2ccccc2)C(=O)C[C@@H](c2ccc(C)cc2)N3S(=O)(=O)c2ccc(C)cc2)cc1	none (no result: AHR activator)
CCOc1ccccc1NC(=O)COC(=O)c1c(CC)noc1C	none (no result: AHR activator)
Cc1ccnc(NS(=O)(=O)c2ccc(NC(=O)c3snnc3C)cc2)n1	HTR2A ag 14.8 | OPRM1 ag inactive | HTR2A ag conf inactive
O=c1cc[nH]c2c1ccc1c(=O)cc[nH]c12	none
Cc1c(C(=O)O)oc2c(F)cccc12	none
COc1ccc(C)cc1S(=O)(=O)n1c([N+](=O)[O-])cnc1C	HTR2A ag 15 | OPRM1 ag inactive | HTR2A ag conf inactive
CC(C)C[C@H]1CN=C(N(C)C)N1CCCCc1ccccc1	HTR2A ag 19.7 | OPRM1 ag inactive | HTR2A ag conf inactive
O=C(NC(=S)Nc1cc(S(=O)(=O)N2CCOCC2)ccc1O)c1ccco1	none

Assay outcomes deposited in PubChem BioAssay by The Scripps Research Institute Molecular Screening Center.
